Source: ChEMBL document CHEMBL1153967, “Discovery of substituted 4-anilino-2-arylpyrimidines as a new series of apoptosis inducers using a cell- and caspase-based high throughput screening assay. 2. Structure-activity relationships of the 2-aryl group” (Bioorg Med Chem Lett, 2009)
Calls of active or inactive are those of the source. No cut-off for these calls is given here.

Legend:
T47D [1] = assay: Induction of apoptosis in human T47D cells assessed as accumulation at S phase at 0.05 uM after 48 hrs by flow cytometry analysis; assay type: functional
Procedure, shortened: (§1)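 T47D cells treated at 0.05 µM for 24 h or 48 h at 37 °C alongside untreated controls. Cells stained with propidium iodide and analysed by flow cytometry. Percentages in sub-G1, G1, S and G2/M read from DNA-content histograms.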

HCT-116 [2] = assay: Induction of apoptosis in human HCT116 cells assessed as caspase activation after 48 hrs by HTS assay; assay type: functional, cell-based; conditions: HCT-116, 48 h
Procedure, shortened: (§2)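 Cell-based caspase-3 activation HTS read with a proprietary fluorescent caspase-3 substrate in T47D, HCT116 and SNU398 cells. Compounds applied for 48 h, highest level 10 µM. EC50 reported as mean ± SEM of three or more experiments.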

T47D [3] = assay: Induction of apoptosis in human T47D cells assessed as accumulation at G2/M phase at 0.05 uM after 48 hrs by flow cytometry analysis; assay type: functional; procedure, shortened: as §1
T47D [4] = assay: Induction of apoptosis in human T47D cells assessed as accumulation at subG1 phase at 0.05 uM after 24 hrs by flow cytometry analysis; assay type: functional; procedure, shortened: as §1
[5] = Inhibition of tubulin polymerization
T47D [6] = assay: Induction of apoptosis in human T47D cells assessed as accumulation at S phase at 0.05 uM after 24 hrs by flow cytometry analysis; assay type: functional; procedure, shortened: as §1
T47D [7] = assay: Growth inhibition of human T47D cells after 48 hrs; assay type: functional
Procedure, shortened: (§3)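 96-well growth-inhibition (GI50) format, run in parallel in T47D breast, HCT116 colon and SNU398 hepatocellular carcinoma cells.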

T47D [8] = assay: Induction of apoptosis in human T47D cells assessed as accumulation at G1 phase at 0.05 uM after 48 hrs by flow cytometry analysis; assay type: functional; procedure, shortened: as §1
T47D [9] = assay: Induction of apoptosis in human T47D cells assessed as caspase activation after 48 hrs by HTS assay; assay type: functional, cell-based; procedure, shortened: as §2
SNU-398 [10] = assay: Induction of apoptosis in human SNU398 cells assessed as caspase activation after 48 hrs by HTS assay; assay type: functional, cell-based; conditions: SNU-398, 48 h; procedure, shortened: as §2
HCT-116 [11] = assay: Growth inhibition of human HCT116 cells after 48 hrs; assay type: functional; conditions: HCT-116, 48 h; procedure, shortened: as §3
T47D [12] = assay: Induction of apoptosis in human T47D cells assessed as accumulation at G1 phase at 0.05 uM after 24 hrs by flow cytometry analysis; assay type: functional; procedure, shortened: as §1
T47D [13] = assay: Induction of apoptosis in human T47D cells assessed as accumulation at subG1 phase at 0.05 uM after 48 hrs by flow cytometry analysis; assay type: functional; procedure, shortened: as §1
T47D [14] = assay: Induction of apoptosis in human T47D cells assessed as accumulation at G2/M phase at 0.05 uM after 24 hrs by flow cytometry analysis; assay type: functional; procedure, shortened: as §1
SNU-398 [15] = assay: Growth inhibition of human SNU398 cells after 48 hrs; assay type: functional; conditions: SNU-398, 48 h; procedure, shortened: as §3
[16] = Inhibition of tubulin polymerization up to 50 uM

## COc1ccc(OC)c(Nc2cc(C(F)(F)F)nc(-c3cccnc3)n2)c1
T47D [1]
  Activity: 7%
HCT-116 [2]
  EC50: 170 nM
T47D [3]
  Activity: 43%
T47D [4]
  Activity: 7%
[5]
  IC50: 500 nM
T47D [6]
  Activity: 6%
T47D [7]
  GI50: 95 nM
T47D [8]
  Activity: 31%
T47D [9]
  EC50: 24 nM
SNU-398 [10]
  EC50: 130 nM
HCT-116 [11]
  GI50: 180 nM
T47D [12]
  Activity: 32%
T47D [13]
  Activity: 19%
T47D [14]
  Activity: 53%
SNU-398 [15]
  GI50: 68 nM

## COc1ccc(N2CCCCC2)c(Nc2cc(C(F)(F)F)nc(-c3cccnc3)n2)c1
HCT-116 [2]
  EC50: > 10000 nM
T47D [9]
  EC50: > 10000 nM
SNU-398 [10]
  EC50: > 10000 nM

## Oc1ccc(Cl)c(Nc2cc(C(F)(F)F)nc(-c3cnccn3)n2)c1
HCT-116 [2]
  EC50: > 10000 nM
T47D [9]
  EC50: 560 nM
SNU-398 [10]
  EC50: > 10000 nM

## Cc1ccc(O)cc1Nc1cc(C(F)(F)F)nc(-c2cnccn2)n1
HCT-116 [2]
  EC50: > 10000 nM
T47D [9]
  EC50: 190 nM
SNU-398 [10]
  EC50: > 10000 nM

## COc1ccc(Cl)c(Nc2cc(C(F)(F)F)nc(-c3ccncc3)n2)c1
HCT-116 [2]
  EC50: 960 nM
T47D [9]
  EC50: 100 nM

## COc1ccc(OC)c(Nc2cc(C(F)(F)F)nc(-c3cnccn3)n2)c1
HCT-116 [2]
  EC50: 410 nM
T47D [9]
  EC50: 48 nM
SNU-398 [10]
  EC50: 280 nM

## COc1cccc(Nc2cc(C(F)(F)F)nc(-c3ccccc3)n2)c1
HCT-116 [2]
  EC50: > 10000 nM
T47D [9]
  EC50: > 10000 nM
SNU-398 [10]
  EC50: > 10000 nM

## COc1ccc(Cl)c(Nc2cc(C)nc(N3CCOCC3)n2)c1
HCT-116 [2]
  EC50: > 10000 nM
T47D [9]
  EC50: > 10000 nM
SNU-398 [10]
  EC50: > 10000 nM

## COc1cc(Nc2cc(C(F)(F)F)nc(-c3cccnc3)n2)cc(OC)c1
HCT-116 [2]
  EC50: 2900 nM
T47D [7]
  GI50: 61 nM
T47D [9]
  EC50: 82 nM
SNU-398 [10]
  EC50: 1400 nM
HCT-116 [11]
  GI50: 1300 nM
SNU-398 [15]
  GI50: 1000 nM

## COc1ccc(OC)c(Nc2nc(-c3ccccn3)ncc2OC)c1
HCT-116 [2]
  EC50: > 10000 nM
T47D [9]
  EC50: > 10000 nM
SNU-398 [10]
  EC50: > 10000 nM

## COc1ccc(Cl)c(Nc2cc(C(F)(F)F)nc(-c3cccnc3)n2)c1
HCT-116 [2]
  EC50: 930 nM
T47D [9]
  EC50: 140 nM
SNU-398 [10]
  EC50: 820 nM

## Cc1ccc(C)c(Nc2cc(C(F)(F)F)nc(-c3ccncc3)n2)c1
HCT-116 [2]
  EC50: 610 nM
T47D [9]
  EC50: 120 nM

## Cc1ccc(O)cc1Nc1cc(C(F)(F)F)nc(-c2ccncc2)n1
HCT-116 [2]
  EC50: 2000 nM
T47D [9]
  EC50: 48 nM

## COc1cccc(Nc2nc(-c3ccccn3)ncc2OC)c1
HCT-116 [2]
  EC50: > 10000 nM
T47D [9]
  EC50: > 10000 nM
SNU-398 [10]
  EC50: > 10000 nM

## COc1ccc(OC)c(Nc2cc(C(F)(F)F)nc(-c3ccccn3)n2)c1
HCT-116 [2]
  EC50: 190 nM
T47D [9]
  EC50: 18 nM
SNU-398 [10]
  EC50: 110 nM

## FC(F)(F)c1cc(Nc2cccc(Cl)c2)nc(-c2cccnc2)n1
HCT-116 [2]
  EC50: > 10000 nM
T47D [9]
  EC50: > 10000 nM
SNU-398 [10]
  EC50: > 10000 nM

## COc1cccc(Nc2cc(C(F)(F)F)nc(C3CCCCN3)n2)c1 (stereo not drawn)
HCT-116 [2]
  EC50: > 10000 nM
T47D [9]
  EC50: > 10000 nM
SNU-398 [10]
  EC50: > 10000 nM

## COc1ccc(C)c(Nc2cc(C(F)(F)F)nc(-c3ccncc3)n2)c1
HCT-116 [2]
  EC50: 120 nM
T47D [9]
  EC50: 25 nM

## COc1cc(Nc2cc(C(F)(F)F)nc(-c3cnccn3)n2)cc(OC)c1
HCT-116 [2]
  EC50: > 10000 nM
T47D [9]
  EC50: 130 nM
SNU-398 [10]
  EC50: > 10000 nM

## COc1ccc(C)cc1Nc1cc(C(F)(F)F)nc(-c2ccncc2)n1
HCT-116 [2]
  EC50: 160 nM
T47D [9]
  EC50: 76 nM

## COc1cccc(Nc2cc(C(F)(F)F)nc(-c3ccncc3)n2)c1
HCT-116 [2]
  EC50: > 10000 nM
T47D [9]
  EC50: 1300 nM
SNU-398 [10]
  EC50: > 10000 nM

## COc1ccc(Cl)c(Nc2cc(C(F)(F)F)nc(-c3c(Cl)cncc3Cl)n2)c1
HCT-116 [2]
  EC50: > 10000 nM
T47D [9]
  EC50: > 10000 nM
SNU-398 [10]
  EC50: > 10000 nM

## Oc1cccc(Nc2cc(C(F)(F)F)nc(-c3ccncc3)n2)c1
HCT-116 [2]
  EC50: 3100 nM
T47D [9]
  EC50: 680 nM

## COc1cc(Nc2cc(C(F)(F)F)nc(-c3ccncc3)n2)cc(OC)c1
HCT-116 [2]
  EC50: 240 nM
T47D [7]
  GI50: 36 nM
T47D [9]
  EC50: 34 nM
HCT-116 [11]
  GI50: 270 nM
SNU-398 [15]
  GI50: 270 nM

## Oc1ccc(Cl)c(Nc2cc(C(F)(F)F)nc(-c3cccnc3)n2)c1
HCT-116 [2]
  EC50: > 10000 nM
T47D [9]
  EC50: 230 nM
SNU-398 [10]
  EC50: > 10000 nM

## Oc1ccc(Cl)c(Nc2cc(C(F)(F)F)nc(-c3ccncc3)n2)c1
HCT-116 [2]
  EC50: 1100 nM
T47D [9]
  EC50: 77 nM

## COc1ccc(Nc2cc(C(F)(F)F)nc(-c3cccnc3)n2)cc1
HCT-116 [2]
  EC50: > 10000 nM
T47D [9]
  EC50: > 10000 nM
SNU-398 [10]
  EC50: > 10000 nM

## COc1ccc(C)cc1Nc1cc(C(F)(F)F)nc(-c2cccnc2)n1
HCT-116 [2]
  EC50: 130 nM
T47D [9]
  EC50: 96 nM
SNU-398 [10]
  EC50: 130 nM

## COc1cccc(Nc2cc(C(F)(F)F)nc(-c3ccccn3)n2)c1
HCT-116 [2]
  EC50: 6000 nM
T47D [9]
  EC50: 360 nM
SNU-398 [10]
  EC50: 3700 nM

## COc1cccc(Nc2cc(C(F)(F)F)nc(-c3cccnc3)n2)c1
HCT-116 [2]
  EC50: > 10000 nM
T47D [7]
  GI50: 94 nM
T47D [9]
  EC50: 340 nM
SNU-398 [10]
  EC50: > 10000 nM
HCT-116 [11]
  GI50: > 10000 nM
[16]
  Activity: inactive
SNU-398 [15]
  GI50: 6400 nM

## COc1ccc(Oc2ccccc2)cc1Nc1cc(C(F)(F)F)nc(-c2cccnc2)n1
HCT-116 [2]
  EC50: 3300 nM
T47D [9]
  EC50: 1500 nM
SNU-398 [10]
  EC50: 5000 nM

## COc1ccc(Cl)cc1Nc1cc(C(F)(F)F)nc(-c2cccnc2)n1
HCT-116 [2]
  EC50: 610 nM
T47D [9]
  EC50: 360 nM
SNU-398 [10]
  EC50: 440 nM

## COc1ccc(Nc2cc(C(F)(F)F)nc(-c3ccncc3)n2)cc1
HCT-116 [2]
  EC50: > 10000 nM
T47D [9]
  EC50: > 10000 nM
SNU-398 [10]
  EC50: > 10000 nM

## Cc1ccc(O)cc1Nc1cc(C(F)(F)F)nc(-c2cccnc2)n1
HCT-116 [2]
  EC50: > 10000 nM
T47D [9]
  EC50: 87 nM
SNU-398 [10]
  EC50: 5500 nM

## FC(F)(F)c1cc(Nc2cccc(-c3ccccc3)c2)nc(-c2cccnc2)n1
HCT-116 [2]
  EC50: > 10000 nM
T47D [9]
  EC50: > 10000 nM
SNU-398 [10]
  EC50: > 10000 nM

## Oc1cccc(Nc2cc(C(F)(F)F)nc(-c3cccnc3)n2)c1
HCT-116 [2]
  EC50: > 10000 nM
T47D [9]
  EC50: 970 nM
SNU-398 [10]
  EC50: > 10000 nM

## COc1ccc(OC)c(Nc2cc(-c3ccccn3)nc(-c3ccccn3)n2)c1
HCT-116 [2]
  EC50: 330 nM
T47D [7]
  GI50: 240 nM
T47D [9]
  EC50: 420 nM
SNU-398 [10]
  EC50: 160 nM
HCT-116 [11]
  GI50: 130 nM
SNU-398 [15]
  GI50: 410 nM
